APJ agonist = agonists of human APJ apelin receptor | P35414 | CHO-K1 APJ PathHunter beta-arrestin, luminescence; 0% DMSO wells, 100% apelin | activation, % at 20 µM | 330,000 tested, 0.11% active;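 active = activation more than six SD over the plate average, tested at 20 µM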
Target sequence (P35414 whole entry, looked up): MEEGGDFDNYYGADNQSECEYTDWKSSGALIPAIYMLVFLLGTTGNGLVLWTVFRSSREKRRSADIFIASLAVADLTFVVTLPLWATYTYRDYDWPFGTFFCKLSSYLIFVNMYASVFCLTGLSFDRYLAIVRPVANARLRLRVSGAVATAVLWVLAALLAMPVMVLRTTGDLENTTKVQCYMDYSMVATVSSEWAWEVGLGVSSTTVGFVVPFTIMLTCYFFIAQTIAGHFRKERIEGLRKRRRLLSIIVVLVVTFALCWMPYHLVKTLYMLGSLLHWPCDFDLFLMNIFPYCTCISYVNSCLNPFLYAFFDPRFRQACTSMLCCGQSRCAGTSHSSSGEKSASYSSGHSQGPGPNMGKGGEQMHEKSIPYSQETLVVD
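Assay system – PathHunter CHO-K1 APJ (AGTRL-1) beta-arrestin reporter cells · Compound – one dose, 20 µM compound, 1% DMSO · Timing – compound 90 min 25 °C, reagent 1 h · Measured by – luminescence from split beta-galactosidase complementation, Galacton Star/Emerald II substrate · Measure – beta-arrestin recruitment to APJ as agonist activity, luminescent signal · Benchmarks – DMSO vs Apelin-13 10 nM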
CXCR6 inh = inhibitors of human CXCR6 receptor; inhibition, % at 20 µM; AID 602244; CHO-K1 PathHunter CXCR6 beta-arrestin, luminescence; 360,000 tested, 0.36% active; O00574; in the data active = inhibition above about 34%, passing the limit was not always enough;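 also: antagonist mode with CXCL16 agonist at 10 nM final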
APJ antagonist = blocks the human apelin receptor APJ; AID 2521; CHO-K1 APJ beta-arrestin complementation, luminescence; inhibition, % at 20 µM; 330,000 tested, 0.32% active; P35414;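 active = inhibition above about 40% at 20 µM, limit read from the data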;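 also: cells challenged with 10 nM apelin-13 agonist together with compound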
EBI2 block = blocks human EBI2 receptor beta-arrestin signaling; EBI2 beta-arrestin recruitment, luminescence, 7a,25-OHC stimulated; inhibition, % at 5 µM; P32249; AID 651636; 360,000 tested, 0.81% active; in the data active = inhibition above about 38%;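 also: enzyme fragment complementation signal reports receptor beta-arrestin coupling in cells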
CCR6 antag = CCR6 (human) receptor antagonism; CHO-K1 CCR6 PathHunter beta-arrestin, luminescence, CCL20-stimulated; 340,000 tested, 0.49% active; P51684; inhibition, % at 20 µM;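 active = compounds whose inhibition of the agonist-driven luminescence signal at 20 µM reaches about 50%, limit read from the data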;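 also: cells stimulated with CCL20 at 14 nM final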
m5-HT2A agonist = mouse HTR2A agonism via beta-arrestin recruitment. 360,000 tested, 0.66% active. P35363. activation, % at 7.6 µM. AID 624169. CHO-K1 mHTR2A beta-arrestin complementation, luminescence; percent of 30 µM serotonin response;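 active = activation above a run cutoff, the mean activation of all tested compounds plus 3 SD, cut at about 14% in these data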
EBI2 conf = EBI2 (human) antagonism, single concentration confirmation; inhibition, % at 5 µM; shares compounds with EBI2 block; 2,400 tested, 29% active; EBI2 beta-arrestin luminescence, 7a,25-OHC antagonism;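 active = inhibition of at least 50%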
EBI2 ag = counter-screen for EBI2 antagonists: EBI2 agonist activity | shares compounds with EBI2 block | EBI2-expressing cells, agonist mode, luminescence, 60 min; 0% vehicle, 100% 7α,25-dihydroxycholesterol control | activation, % at 5 µM | 2,400 tested, under 10 active;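 active = activation of at least 50%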
bGal counter = beta-galactosidase inhibition counter-screen | shares compounds with EBI2 block | purified beta-galactosidase, luminescent Galacton Star, 15 min | inhibition, % at 5 µM | 2,400 tested, 1% active | AID 652176;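 active = replicate-average signal at least 3 plate SD below neutral wells, shown as high inhibition, flagging enzyme-inhibiting false positives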;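 also: higher means stronger loss of beta-gal luminescence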
Large screens that a line does not name were inactive (follow-up assays come after a bar, where shown). A selection: hits, their analogues and other compounds. The true share with any hit is near 2.1%.

Cc1ccc(Oc2ccc(C(=O)NC3CCSC3=O)cn2)cc1 (centres undefined)	EBI2 block 49 | EBI2 conf inactive | EBI2 ag inactive | bGal counter inactive
COc1cccc(C2CC(c3ccc(C(C)C)cc3)n3nc(N)nc3N2)c1 (centres undefined)	none
Cc1ccc(N(CC(=O)Nc2cc(Cl)ccc2Oc2ccccc2)S(C)(=O)=O)c(C)c1	none
CCOc1ccc(S(=O)(=O)N2CCN(C(=O)c3cc4ccccc4o3)CC2)cc1	EBI2 block 86 | EBI2 conf 56 | EBI2 ag inactive | bGal counter inactive
O=C(O)C[C@H]1c2cc(F)ccc2S(=O)(=O)N1C1CCCCC1	none
COc1ccc(-n2c(Cc3cccn3C)nnc2SCC(=O)N2CCCc3ccccc32)cc1	EBI2 block 38 | EBI2 conf inactive | EBI2 ag inactive | bGal counter inactive
S=C(Nc1ccccc1)Nc1ccccn1	none (no result: APJ agonist, APJ antagonist, CCR6 antag)
COc1cc2c3nnc(-c4ccc(F)cc4)c-3cn(Cc3ccc(C)cc3)c2cc1OC	none
CCc1ccc(C(C)NC(=O)/C=C/c2ccc(Br)cc2)cc1 (centres undefined)	EBI2 block 61.4 | EBI2 conf inactive | EBI2 ag inactive | bGal counter inactive
CCOc1ccccc1NC(=O)c1cc(=O)c2ccccc2o1	none
COc1ccccc1N1CCN(C(=O)c2oc3cc(C)c(C)cc3c2C)CC1	EBI2 block 59.4 (no result: APJ agonist, APJ antagonist) | EBI2 conf inactive | EBI2 ag inactive | bGal counter inactive
Cc1cc2oc(=O)cc(Cn3ccnc3)c2cc1O	none
COc1ccc2c(c1)CCCC21NC(=O)N(CC(N)=O)C1=O (centres undefined)	none
Cc1ccc(NCCc2ccc(C)nc2)cc1	EBI2 block 47 | EBI2 conf inactive | EBI2 ag inactive | bGal counter inactive
CC(NC(=O)C(=O)NCCc1c[nH]c2ccccc12)c1ccccc1 (centres undefined)	EBI2 block 61 | EBI2 conf inactive | EBI2 ag inactive | bGal counter inactive
COc1ccccc1CC(=O)NCc1csc(-c2cccs2)n1	none
O=C(Cn1nc(C(=O)O)c2ccccc2c1=O)c1c[nH]c2ccccc12	EBI2 block 77 | EBI2 conf 69 | EBI2 ag inactive | bGal counter inactive
Cc1cc(O)c(Sc2ccc(Cl)cc2)c(=O)[nH]1	none
COc1ccc2[nH]c(=O)c(C(c3nnnn3C3CCCC3)N(C)C3CCCCC3)cc2c1 (centres undefined)	EBI2 block 62 | EBI2 conf inactive | EBI2 ag inactive | bGal counter inactive
O=C(/C=C/c1ccccc1)N1CCN(S(=O)(=O)c2ccc(F)cc2)CC1	EBI2 block 79 | EBI2 conf 68 | EBI2 ag inactive | bGal counter inactive
Cc1cc(C)nc(SCC(=O)c2ccc(F)cc2)n1	none
CCOc1ccc(NC(=S)Nc2ccc(C)c([N+](=O)[O-])c2)cc1	EBI2 block 64.8 | EBI2 conf 65.8 | EBI2 ag inactive | bGal counter inactive
Cn1cccc1Cc1nnc(SCC(=O)N2CCc3ccccc32)n1CCc1ccccc1	EBI2 block 68 | EBI2 conf inactive | EBI2 ag inactive | bGal counter inactive
Cc1ccc(S(=O)(=O)N2[C@@H](c3ccc(Cl)cc3)C(C(=O)O)=CC[C@H]2c2cccc(C)c2)cc1	none
CCCCCCCCN1C(=O)[C@H](CC(=O)NCC23CC4CC(CC(C4)C2)C3)C[C@@]2(C(=O)OCC)CCCC=C12	none (no result: APJ agonist, APJ antagonist, CCR6 antag)
O=C(Nc1ccc(Cl)cc1)N1CCN(c2ccc3nnc(-c4ccc(F)cc4)n3n2)CC1	EBI2 block 48 | EBI2 conf inactive | EBI2 ag inactive | bGal counter inactive
O[C@@H](CNC[C@H](O)c1ccccc1)c1ccccc1	none
COc1cc(/C=N/NC(=O)CSc2cc(C)c(Br)cc2C)ccc1O	EBI2 block 59 | EBI2 conf inactive | EBI2 ag inactive | bGal counter inactive
CC(C)(C)S(=O)N1Cc2cc(C(=O)NCc3ccc4c(c3)OCO4)nc(-c3cccc(-c4ccccc4)c3)c2[C@@H]1CCO (some centres undefined)	EBI2 block 46 (no result: APJ agonist, APJ antagonist, CCR6 antag) | EBI2 conf inactive | EBI2 ag inactive | bGal counter inactive
COc1ccc2cc(C(c3nnnn3C3CCCC3)N3CCCCCC3)c3nnnn3c2c1 (centres undefined)	EBI2 block 60 | EBI2 conf inactive | EBI2 ag inactive | bGal counter inactive
CCc1ccc(OCCNC(=O)c2ccc(S(=O)(=O)N(C)C)cc2)cc1	EBI2 block 64 | EBI2 conf inactive | EBI2 ag inactive | bGal counter inactive
O=C(Nc1nc(-c2ccc(Oc3ccccc3)cc2)cs1)C1=COCCO1	EBI2 block 74 | EBI2 conf inactive | EBI2 ag inactive | bGal counter inactive
O=C1C(C=NCc2ccccn2)=C(O)c2ccccc21	none
O=C(NCc1ccc(F)cc1)C1CCN(S(=O)(=O)N2CCC3(CC2)OCCO3)CC1	none
O=C(Nc1cnn(C23CC4CC(CC(C4)C2)C3)c1)c1cc(-c2ccccc2)on1	EBI2 block 63 | EBI2 conf inactive | EBI2 ag inactive | bGal counter inactive
CCOC(=O)c1c(C)[nH]c(C(=O)OCC(=O)N2CCc3ccccc32)c1C	none
CSCCC(NS(=O)(=O)c1ccccc1F)C(=O)NCC(c1ccc(F)cc1)N1CCOCC1 (centres undefined)	none
Cc1ccc(C)c(OCC(=O)NCCNC(=O)COc2cc(C)ccc2C)c1	none
COC(=O)c1cccc(NS(=O)(=O)c2cccs2)c1C	none (no result: APJ agonist, APJ antagonist)
COc1cc(-c2ccc3c(=O)c4ccccc4sc3c2)cc(OC)c1OC	EBI2 block 44 | EBI2 conf inactive | EBI2 ag inactive | bGal counter inactive
COc1ccc(C(=O)Cn2c(C(=O)/C=C/c3ccccc3)nc3ccccc32)cc1	EBI2 block 53 | EBI2 conf inactive | EBI2 ag inactive | bGal counter inactive
Cc1cc(OCC(=O)N2CCCC2)ccc1Cl	none
N#Cc1ccc(-c2ccc(F)cc2)nc1SCC(=O)Nc1sc2c(c1C#N)CCC2	EBI2 block 53 | EBI2 conf inactive | EBI2 ag inactive | bGal counter inactive
c1ccc(-c2noc(CN3CCCC(OCc4ccccn4)C3)n2)cc1 (centres undefined)	none
COc1ccc(S(=O)(=O)/N=C2/C=CC(=O)C(C)=C2C)cc1	none
Cc1ccc(Cn2c(=O)n(CCC(=O)NCc3ccc4c(c3)OCO4)c(=O)c3ccccc32)cc1	none
COc1ccc([C@H]2CC(=O)C=C(c3ccc(SC)cc3)C2)cc1	EBI2 block 71 | EBI2 conf inactive | EBI2 ag inactive | bGal counter inactive
Cc1cccc(C)c1NC(=O)Cn1c(=O)c(N2CCCCC2)c(N)n(C)c1=O	none
CS(=O)(=O)N1CCN(C(=O)COc2ccccc2)CC1	none

From PubChem BioAssay
